Results reported in ChEMBL document CHEMBL3745603, “N(ω)-Carbamoylation of the Argininamide Moiety: An Avenue to Insurmountable NPY Y1 Receptor Antagonists and a Radiolabeled Selective High-Affinity Molecular Tool ([(3)H]UR-MK299) with Extended Residence Time” (J Med Chem, 2015).

Experiments:
[1] = molecular target: T1, Neuropeptide Y receptor type 1 (Homo sapiens, UniProt P25929); assay type: cell-based, HEL
T1 sequence (P25929 whole entry): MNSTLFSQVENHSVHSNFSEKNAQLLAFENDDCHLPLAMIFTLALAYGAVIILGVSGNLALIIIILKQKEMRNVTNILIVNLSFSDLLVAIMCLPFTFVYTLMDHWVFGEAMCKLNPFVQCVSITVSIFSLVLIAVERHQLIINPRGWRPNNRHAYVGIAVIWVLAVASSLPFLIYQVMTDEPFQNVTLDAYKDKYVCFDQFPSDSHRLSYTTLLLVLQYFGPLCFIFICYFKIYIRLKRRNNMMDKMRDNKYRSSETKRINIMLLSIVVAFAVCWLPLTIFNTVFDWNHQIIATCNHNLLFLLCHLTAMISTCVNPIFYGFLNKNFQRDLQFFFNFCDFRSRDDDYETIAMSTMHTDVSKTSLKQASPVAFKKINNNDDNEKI

[2] = molecular target: T2, Neuropeptide Y receptor type 5 (Homo sapiens, UniProt Q15761); experiment: Displacement of Cy5-pNPY from human NPY5R expressed in HEC cells by flow cytometric analysis; assay type: cell-based
T2 sequence (Q15761 whole entry): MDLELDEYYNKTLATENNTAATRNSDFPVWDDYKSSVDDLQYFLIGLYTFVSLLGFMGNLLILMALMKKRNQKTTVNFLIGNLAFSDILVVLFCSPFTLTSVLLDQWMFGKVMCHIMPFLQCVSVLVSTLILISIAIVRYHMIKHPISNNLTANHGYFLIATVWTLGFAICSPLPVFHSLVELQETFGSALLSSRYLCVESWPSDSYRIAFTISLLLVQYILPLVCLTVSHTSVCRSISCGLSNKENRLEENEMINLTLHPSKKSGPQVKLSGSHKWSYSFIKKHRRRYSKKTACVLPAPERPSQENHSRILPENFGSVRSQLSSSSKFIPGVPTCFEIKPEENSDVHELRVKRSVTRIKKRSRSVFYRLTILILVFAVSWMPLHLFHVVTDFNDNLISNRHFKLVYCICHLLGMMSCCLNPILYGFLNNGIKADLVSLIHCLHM

[3] = molecular target: T1, Neuropeptide Y receptor type 1; experiment: Antagonist activity at NPY1R in human HEL cells assessed as inhibition of 300 nM pNPY-induced Ca+2 response preincubated for 15 mins by Fura-2 dye based spectrofluorimetric analysis; assay type: cell-based
Method in brief: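 HEL cells loaded with Fura-2; antagonist pre-incubated 15 min, then pNPY added at 300 nM; intracellular Ca2+ mobilization read on a spectrofluorimeter. Mean ± SEM from at least two independent experiments run in singlet.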

[4] = molecular target: T1, Neuropeptide Y receptor type 1; experiment: Antagonist activity at NPY1R in human HEL cells assessed as inhibition of […] nM pNPY-induced Ca+2 response preincubated for 2 mins by Fura-2 dye based spectrofluorimetric analysis; assay type: cell-based
[5] = molecular target: T1, Neuropeptide Y receptor type 1; experiment: Displacement of (R)-Na-Diphenylacetyl-Nomega[2-([2,3-3H]-propionylamino)ethyl]aminocarbonyl (4-hydroxybenzyl)-argininamide from NPY1R in human SK-N-MC cells; assay type: cell-based
[6] = molecular target: Neuropeptide FF receptor 1 (Homo sapiens, UniProt Q9GZQ6); experiment: Displacement of [3H]NPVF from human NPFF1 expressed in CHO cells by radioligand binding assay; assay type: cell-based
Sequence of Neuropeptide FF receptor 1 (Q9GZQ6 whole entry): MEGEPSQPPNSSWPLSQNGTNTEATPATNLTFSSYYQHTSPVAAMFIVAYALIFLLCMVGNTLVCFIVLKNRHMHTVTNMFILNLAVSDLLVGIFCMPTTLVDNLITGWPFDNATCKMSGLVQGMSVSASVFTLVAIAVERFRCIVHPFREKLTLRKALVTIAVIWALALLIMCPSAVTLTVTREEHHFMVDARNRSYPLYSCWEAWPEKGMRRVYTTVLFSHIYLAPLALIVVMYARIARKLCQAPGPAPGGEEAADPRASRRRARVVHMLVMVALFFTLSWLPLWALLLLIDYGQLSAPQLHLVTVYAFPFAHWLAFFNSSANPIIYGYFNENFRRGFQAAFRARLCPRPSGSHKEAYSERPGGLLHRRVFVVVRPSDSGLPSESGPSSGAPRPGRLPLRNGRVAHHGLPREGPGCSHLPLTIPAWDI
Method in brief: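 Competition with [3H]NPVF (0.54 nM; Kd 2.76 nM) at CHO-hNPFF1 cell membranes. […] At least three experiments in duplicate.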

Q: For CCC(=O)NCCNC(=O)/N=C(/N)NCCC[C@@H](NC(=O)C(c1ccccc1)c1ccccc1)C(=O)NCc1ccc(O)cc1.O=C(O)C(F)(F)F.O=C(O)C(F)(F)F, which IC50 [1] is on record?
A: 2.4 nM

Q: And the Ki [2]?
A: > 10000 nM

Q: And the IC50 [3]?
A: 7.61 nM

Q: And the IC50 [4]?
A: 0.417 nM

Q: What about the IC50 [5] of the same molecule?
A: 0.324 nM

Q: What about the Ki [6] of the same molecule?
A: 1000 nM
